Screening results as filed in PubChem.
Shown are actives, neighbours in structure and some others; about 3.7% of the full set was active somewhere.
KCNQ1 act = potentiators or activators of human KCNQ1 potassium channel | P51787 | CHO-K1 KCNQ1, thallium flux FluxOR fluorescence; hits give high values | B-score at 10 µM | 310,000 compounds, 0.35% hits;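 active = fluorescence ratio B-score, a plate-corrected score, at least three library SD, with initial intensity B-score within 5 SD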
Target sequence (P51787 whole entry, looked up): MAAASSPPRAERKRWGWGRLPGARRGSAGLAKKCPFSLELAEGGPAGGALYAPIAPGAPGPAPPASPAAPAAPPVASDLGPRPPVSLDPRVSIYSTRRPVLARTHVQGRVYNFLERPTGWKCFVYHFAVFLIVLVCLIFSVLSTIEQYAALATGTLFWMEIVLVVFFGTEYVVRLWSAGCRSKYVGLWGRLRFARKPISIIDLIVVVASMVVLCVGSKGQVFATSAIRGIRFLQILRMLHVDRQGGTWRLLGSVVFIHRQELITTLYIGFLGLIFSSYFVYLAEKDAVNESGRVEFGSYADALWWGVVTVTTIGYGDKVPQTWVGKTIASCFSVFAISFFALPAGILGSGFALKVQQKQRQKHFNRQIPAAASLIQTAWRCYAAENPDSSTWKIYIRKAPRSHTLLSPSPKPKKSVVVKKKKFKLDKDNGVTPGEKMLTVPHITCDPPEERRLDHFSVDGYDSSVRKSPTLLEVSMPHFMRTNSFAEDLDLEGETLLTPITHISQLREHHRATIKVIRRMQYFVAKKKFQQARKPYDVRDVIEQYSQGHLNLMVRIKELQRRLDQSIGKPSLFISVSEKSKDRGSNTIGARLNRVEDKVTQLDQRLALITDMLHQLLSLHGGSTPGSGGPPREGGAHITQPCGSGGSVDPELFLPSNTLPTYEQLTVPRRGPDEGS
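System: Stable KCNQ1 CHO-K1 line | Incubation: 90 min dye loading and 20 min compound exposure, both at room temperature | Measure: Ratio B score | Medium: Assay buffer for compound exposure, DMSO matched across wells | Compound dosing: Single-concentration screen | Probe or stimulus: K+/Tl+ depolarizing stimulus | Measured by: Kinetic FluxOR fluorescence, 10 s baseline plus 110 s post-stimulus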
Kir21 inh = blocks the mouse Kir2.1 inward-rectifier potassium channel; P35561; HEK293-Kir2.1, FluxOR thallium flux fluorescence; hits give low values; B-score at 10 µM; 310,000 compounds, 0.85% hits;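 active = fluorescence ratio B-score at or below minus 3 SD of library scores, with starting-brightness B-score within 2 SD, cut at about -4.2 in these data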;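 also: channel flux triggered by added potassium and thallium sulfate stimulus; B-score of peak minus minimum fluorescence over baseline after thallium stimulus; more negative B-score means stronger Kir2.1 block with less thallium influx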
KCNK3 block = human KCNK3 channel inhibition, primary screen | O14649 | CHO-KCNK3 thallium flux, FluxOR fluorescence; hits give low values | B-score at 10 µM | 340,000 compounds, 0.84% hits;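 active = B-score under library mean minus 4 SD, starting fluorescence ratio at most library mean plus 5 SD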;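 also: more negative B-score means stronger inhibition of thallium flux through KCNK3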
KCNK9 inh = human KCNK9 channel inhibition | AID 488922 | 310,000 compounds, 1.2% hits | HEK293 KCNK9, FluxOR thallium flux fluorescence; hits give low values | B-score at 10 µM | Q9NPC2;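 active = ratio B-score over 3 SD below the library mean, with starting fluorescence within 5 SD of its mean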;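 also: negative B-score means less thallium flux so channel inhibition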
hERG rescue = shields human hERG channel from block by proarrhythmic agents; activation (rescue from dofetilide block), less the hit threshold, % at 10 µM; AID 1511; Q12809; CHO-hERG, FluxOR thallium flux, dofetilide IC70 present; 310,000 compounds, 0.51% hits;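 active = activation above the mean of controls blocked by dofetilide plus 5 SD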;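 also: thallium influx through hERG after potassium depolarization seen as dye fluorescence rise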
KCNQ1 inh = human KCNQ1 channel inhibition; 310,000 compounds, 1.3% hits; CHO-K1 KCNQ1, FluxOR thallium flux fluorescence; hits give high values; B-score at 10 µM; P51787;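 active = compounds whose thallium flux B-score, printed positive for inhibition, exceeds three library SD while starting fluorescence stays within three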;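 also: channel opened by potassium depolarization with thallium stimulus after 20 min compound exposure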
A number is an active result; – = inactive; · = no result shown.

SMILES	KCNQ1 act	Kir21 inh	KCNK3 block	KCNK9 inh	hERG rescue	KCNQ1 inh
COc1ccc(NC(=O)CSc2nnc(C3CC3)n2N)cc1	–	–	–	–	–	–
Cc1cccc(OC(C)C(=O)N2CCCc3ccccc32)c1 (stereo not drawn)	–	-5.2	–	–	–	–
Cc1ccc(NS(=O)(=O)c2ccc(Cl)nc2)c(C)c1	·	·	–	·	·	·
O=C(Oc1c(Br)cc([N+](=O)[O-])cc1Br)c1cccnc1	–	–	–	–	–	7
COc1cc(OC)cc(-c2c(-c3cccs3)c3cc(-c4ccc(C(N)=O)cc4)ccc3n2C)c1	·	·	–	·	·	·
CCc1nnc(NS(=O)(=O)c2ccc(NC(=O)OC)cc2)s1	–	–	–	–	–	–
CCC1CCC2(CC1)NC(=O)N(CC(=O)N1CCc3ccccc31)C2=O (stereo not drawn)	·	·	–	·	·	·
CC(=O)N1CCN(C(=O)C(Cc2c[nH]c3ccccc23)NC(=O)c2ccccc2Cl)CC1 (stereo not drawn)	–	–	–	–	–	–
O=C(NN1C(=O)/C(=C/c2cc([N+](=O)[O-])ccc2O)SC1=S)c1ccccc1O	–	–	·	–	–	–
COC(=O)c1ccc(COc2ccccc2/C=C(\C#N)C(=O)Nc2ccc(C)cc2C)cc1	–	–	–	-7.1	–	–
COC(=O)c1cc(NC(=O)CN(c2ccc3c(c2)OCO3)S(C)(=O)=O)ccc1Cl	–	–	–	-7.4	–	–
O=C(c1ccccc1)c1ccc(OCC(O)CNC2CCCc3ccccc32)cc1 (stereo not drawn)	–	-6.22	–	–	–	–
CC(C)CC1Nc2ncnc(N3CCN(c4ccccc4)CC3)c2N(Cc2ccc(Cl)cc2)C1=O (stereo not drawn)	–	–	–	–	–	–
Cc1ccc(NC(=O)Cc2ccc(Cl)cc2)cc1S(=O)(=O)N1CCCCCC1	·	·	-9.05	·	·	·
COc1cc(/C=N/NS(=O)(=O)c2ccc(C)c([N+](=O)[O-])c2)cc([N+](=O)[O-])c1O	–	–	–	–	–	6
CCN1CCN(CC(=O)N2CCCC(C(=O)c3ccc(Oc4ccccc4)cc3)C2)CC1 (stereo not drawn)	–	–	–	–	5.5	–
Cc1cccc(NCc2nc(SCC(=O)Nc3ccccc3Br)n[nH]2)c1	–	-5	–	–	–	–
COc1cccc(C(=O)NNC(=O)C(=O)Nc2cccc3ccccc23)c1	36	–	–	–	43	–
O=S(=O)(/N=C(\c1ccccc1F)N1CCCCC1)c1ccccc1	–	–	–	–	–	–
CC(=O)c1c(C)[nH]c(C(=O)Nc2cccc(C(F)(F)F)c2)c1C	7	–	–	–	–	–
Cc1nn(-c2ccc(Cl)cc2)c2sc(C(=O)c3c(N)n(C)c(=O)n(C)c3=O)cc12	–	–	–	–	24	–
O=C(NC(=S)NCc1ccccc1Cl)c1cccs1	·	·	–	·	·	·
CCC(C)(C)NC(=O)CSc1nc(Cc2ccccc2)nc2ccccc12	–	–	–	–	–	–
CC(C)N(C)S(=O)(=O)c1ccc(NC(=O)CSC(=S)N2CCCC2)cc1	–	–	–	–	–	–
CS(=O)(=O)c1nc(-c2cccs2)cc(C(F)(F)F)n1	–	-6	·	–	–	–
SMILES	KCNQ1 act	Kir21 inh	KCNK3 block	KCNK9 inh	hERG rescue	KCNQ1 inh
N#Cc1c(NC(=O)COC(=O)c2nccnc2N)sc2c1CCCC2	–	–	–	–	–	–
O=c1cc(-c2ccccc2Cl)oc2c([N+](=O)[O-])c(O)cc(O)c12	–	–	–	–	–	8
O=C(c1cccnc1)C1CCCN(Cc2nc(Cc3ccccc3F)no2)C1 (stereo not drawn)	–	–	–	–	–	–
COc1cc2[nH]c(C(=O)NCc3ccccc3)cc2c(OC)c1OC	–	-6.3	–	–	–	–
C=CCSc1nnc(NC(=O)Cn2cnc3c2c(=O)n(C)c(=O)n3C)s1	–	–	–	–	10.1	–
Cc1cc([N+](=O)[O-])nn1CC(=O)N/N=C/c1ccc(O)cc1O	–	–	–	–	–	–
Cc1ccc(/C=N\NC(=O)CNC(=O)C23CC4CC(CC(C4)C2)C3)o1	–	–	–	–	–	–
O=C(Nc1ccccc1Cl)c1cc2ccccc2o/c1=N\O	–	–	–	–	–	–
Cc1[nH]c2ccccc2c1CC#N	–	–	–	–	–	–
Cc1cc(Br)ccc1NC(=O)CSc1nnc(CN2CCOCC2)n1C	–	–	–	–	–	–
Cc1cc(N2CCC(C(=O)NC3CC3)CC2)nc(-c2ccccc2)n1	–	–	–	–	–	–
COc1ccc(NS(=O)(=O)c2ccc(O)c(C(=O)OCC(=O)NC(C)C3CC4CCC3C4)c2)cc1 (stereo not drawn)	–	–	–	–	–	–
O=c1c2cccnc2[nH]c(=S)n1CCC1=CCCCC1	27	–	–	–	31	–
O=C(COc1coc(CN2CCN(c3ccccc3F)CC2)cc1=O)NCC1CCCO1 (stereo not drawn)	–	–	–	–	–	–
Cc1ccc(C2=CC(C)(c3ccc(C)cc3)Nc3nc(C(F)(F)F)nn32)cc1 (stereo not drawn)	–	–	–	-8.01	–	–
COc1cccc2cc(C(C)N(CCCN3CCOCC3)C(=S)Nc3c(C)cccc3C)oc12 (stereo not drawn)	–	–	–	–	–	–
COc1cc(CNCCO)cc(Br)c1OCc1ccccc1Cl	–	-12.9	–	–	–	–
COc1ccc(S(=O)(=O)N2CCc3ccccc32)cc1C(=O)Nc1ccc(NC(C)=O)cc1	·	·	–	·	·	·
COCCOC(=O)C1=C(N)OC2=C(C(=O)CC(C)(C)C2)C1c1cccnc1 (stereo not drawn)	–	–	–	–	5.2	–
COc1ccc(-n2cccc2/C=C/[N+](=O)[O-])cc1	–	-4.8	–	–	–	–
Cc1cccc(S(=O)(=O)c2c(C)cc(C)[nH]c2=O)c1	–	–	–	–	–	–
CCCCn1c(N)c(N(CCOC)C(=O)CCN2C(=O)C3CC=CCC3C2=O)c(=O)[nH]c1=O (stereo not drawn)	·	·	–	·	·	·
CC(=O)c1c(C)[nH]c(C(=O)CN2C(=O)NC3(CCCCC3C)C2=O)c1C (stereo not drawn)	·	·	–	·	·	·
CCOc1cc(/C=C2\C(=O)N(CCc3ccc(OC)c(OC)c3)C(C)=C2C(=O)OC)ccc1O	–	–	–	–	–	–
COc1ccc(N(C(=O)c2snc(C(N)=O)c2N)C(C(=O)NC2CCCCC2)c2ccc(C)o2)c(OC)c1 (stereo not drawn)	–	–	–	–	–	6
O=C(Oc1ccc(C(=S)N2CCOCC2)cc1)c1ccccc1[N+](=O)[O-]	–	–	–	–	–	–
Cc1nn(CC(=O)N2CCN(c3ccccc3)CC2)c(=O)c2cccn12	–	–	–	–	–	–
CCCCNCc1cc(Br)c(OCc2cccs2)c(OC)c1	–	-11.5	–	–	–	–
